# Published values gathered from unrelated publications.
# UCK1: UCK1 (Homo sapiens, UniProt Q9HA47)
# PIK3C2B: Phosphatidylinositol 4-phosphate 3-kinase C2 domain-containing subunit beta (PIK3C2B, Homo sapiens, UniProt O00750)
# Nectin-4: Nectin-4 (Homo sapiens, UniProt Q96NY8)
SMILES,target,test,setting,Kd
O=c1ccn([C@@H]2O[C@H](CO)[C@@H](O)[C@H]2O)c(=O)[nH]1,UCK1,"binding, fluorescence",,56.4 nM
Cc1nc(NC(=O)N2CCC[C@H]2C(N)=O)sc1-c1ccnc(C(C)(C)C(F)(F)F)c1,PIK3C2B,"binding, competition with immobilised ligand",,315 nM
Cc1cc(Nc2cc3ncccc3c(N[C@@H]3C[C@H]4CC[C@@H](C3)N4CCC#N)n2)n[nH]1,"Mitogen-activated protein kinase kinase kinase 3 (MAP3K3, Homo sapiens, UniProt Q99759)","binding, competition with immobilised ligand",,100 nM
Nc1ccn([C@@H]2O[C@H](CO)[C@@H](O)[C@H]2O)c(=O)n1,UCK1,"binding, fluorescence",,15.9 nM
CC(=O)N[C@H](C(=O)N[C@H](C(=O)N[C@@H](Cc1ccccc1)C(=O)N[C@H](C(=O)N[C@@H](CO)C(=O)N[C@@H](Cc1c[nH]c2ccccc12)C(=O)N[C@@H](CCC(=O)O)C(=O)N[C@@H](CCC(=O)O)C(=O)N[C@@H](Cc1ccc(O)cc1)C(=O)N[C@@H](CC(C)C)C(=O)N[C@@H](CC(=O)O)C(=O)N[C@@H](Cc1c[nH]c2ccccc12)C(=O)N[C@H](C(N)=O)C(C)C)[C@@H](C)O)C(C)C)[C@@H](C)O,"Proprotein convertase subtilisin/kexin type 9 (PCSK9, Homo sapiens, UniProt Q8NBP7)","binding, SPR",,667 nM
CCC(=O)N1CCC(C(=O)NCC(=O)N2CCN(c3nc(-c4cnc(N)nc4C(F)F)nc(N4CCOCC4)n3)CC2)CC1,PIK3C2B,"binding, competition with immobilised ligand",,85 nM
CCCC[C@@H]1NC(=O)[C@H](Cc2ccc(O)cc2)NC(=O)[C@@H]2CCCN2C(=O)[C@H](CC(=O)O)NC(=O)[C@H](C)NC(=O)[C@H](Cc2ccccc2)NC(=O)[C@@H]2CSCCC(=O)N3CN(CN(C3)C(=O)CCSC[C@@H](C(=O)N[C@@H](C)C(N)=O)NC1=O)C(=O)CCSC[C@H](NC(C)=O)C(=O)N[C@@H](CC(C)(C)C)C(=O)N1CCC[C@H]1C(=O)N[C@@H](CCC(=O)O)C(=O)N[C@H](CCCCNC(=O)CCc1cn(CC(=O)N[C@H]3CSCCC(=O)N4CN5CN(C4)C(=O)CCSC[C@H](NC(=O)[C@@H](CC(=O)O)NC(=O)[C@H](Cc4cccc6ccccc46)NC(=O)[C@@H]4CCCN4C3=O)C(=O)N[C@@H](CCSC)C(=O)N[C@@H](CCCCNC(=N)N)C(=O)N[C@@H](CC(=O)O)C(=O)N[C@@H](Cc3c[nH]c4ccccc34)C(=O)N[C@@H](CO)C(=O)N[C@@H]([C@@H](C)O)C(=O)N3CCC[C@H]3C(=O)N3C[C@H](O)C[C@H]3C(=O)N[C@@H](Cc3c[nH]c4ccccc34)C(=O)N[C@H](C(N)=O)CSCCC5=O)nn1)C(=O)N1CCC[C@H]1C(=O)N[C@@H](Cc1ccc(O)cc1)C(=O)N2,Nectin-4,"binding, SPR",,1 nM
CC(=O)N[C@H](C(=O)N1C[C@H](O)C[C@H]1C(=O)NCc1ccc(-c2scnc2C)cc1)C(C)(C)SCCCCCCNC(=O)C[C@@H]1N=C(c2ccc(Cl)cc2)c2c(sc(C)c2C)-n2c(C)nnc21,"Bromodomain-containing protein 3, BD1 (BRD3, Homo sapiens, UniProt Q15059)","binding, ITC",,35 nM
CCCN1CCN(c2ccc(-c3cncc(Cl)c3N3CCC4(CCNC4=O)CC3)cc2)CC1,"Serine/threonine-protein kinase 16 (STK16, Homo sapiens, UniProt O75716)",cell-free assay,lysate,19400 nM
CCCC[C@@H]1NC(=O)[C@H](Cc2ccc(O)cc2)NC(=O)[C@@H]2CCCN2C(=O)[C@H](CC(=O)O)NC(=O)[C@H](C)NC(=O)[C@H](Cc2ccccc2)NC(=O)[C@@H]2CSCCC(=O)N3CN(CN(C3)C(=O)CCSC[C@@H](C(=O)N[C@@H](CNC(=O)CCc3cn(CCOCCOCCOCCOCCOCCOCCOCCOCCOCCOCCOCCOCCC(=O)NCCC(=O)N(C)CC(=O)N(C)CC(=O)N(C)CC(=O)N(C)CC(=O)N(C)CC(=O)N(C)CC(=O)N(C)CC(=O)N(C)CC(=O)N(C)CC(=O)N(C)CC(=O)NCCCC[C@@H]4NC(=O)[C@H](Cc5cccc6ccccc56)NC(=O)[C@@H]5CCCN5C(=O)[C@@H](NC(C)=O)CSCCC(=O)N5CN6CN(C5)C(=O)CCSC[C@H](NC4=O)C(=O)N[C@@H](CCSC)C(=O)N[C@@H](CCCCNC(=N)N)C(=O)N[C@@H](CC(=O)O)C(=O)N[C@@H](Cc4c[nH]c5ccccc45)C(=O)N[C@@H](CO)C(=O)N[C@@H]([C@@H](C)O)C(=O)N4CCC[C@H]4C(=O)N4C[C@H](O)C[C@H]4C(=O)N[C@@H](Cc4c[nH]c5ccccc45)C(=O)N[C@H](C(N)=O)CSCCC6=O)nn3)C(N)=O)NC1=O)C(=O)CCSC[C@H](NC(C)=O)C(=O)N[C@@H](CC(C)(C)C)C(=O)N1CCC[C@H]1C(=O)N[C@@H](CCC(=O)O)C(=O)N[C@H](C)C(=O)N1CCC[C@H]1C(=O)N[C@@H](Cc1ccc(O)cc1)C(=O)N2,Nectin-4,"binding, SPR",,2 nM
Cc1cnc(-c2ccc(-c3ccc(NC(=O)Nc4c(F)cc(F)cc4F)cc3F)c3c2C(=O)NC3)[nH]1,"Aurora kinase B (AURKB, Homo sapiens, UniProt Q96GD4)","binding, competition with immobilised ligand",,3.1 nM
O=C(CCCCCCC(=O)Nc1ccc([C@H]2O[C@@H](CSc3nc(-c4ccccc4)c(-c4ccccc4)o3)C[C@@H](c3ccc(CO)cc3)O2)cc1)NO,"Histone deacetylase 2 (HDAC2, Homo sapiens, UniProt Q92769)",cell-free assay,,> 30200 nM
CCN(CC)c1ccc2cc(C(=O)NCCNC(=O)c3ccc(-c4cc(-c5ccc(C#N)cc5)nc(-c5ccco5)c4)cc3)c(=O)oc2c1,"Myc proto-oncogene protein (MYC, Homo sapiens, UniProt P01106)","binding, SPR",,151 nM
NC(=O)c1ncn([C@@H]2O[C@H](COP(=O)(O)O)[C@@H](O)[C@H]2O)c1N,"Adenylosuccinate lyase (ADSL, Homo sapiens, UniProt P30566, R303C)","binding, ITC",,122000 nM
NC(=O)C1=CN([C@@H]2O[C@H](COP(=O)(O)OP(=O)(O)OC[C@H]3O[C@@H](n4cnc5c(N)ncnc54)[C@H](OP(=O)(O)O)[C@@H]3O)[C@@H](O)[C@H]2O)C=CC1,"ZMO1885 (Zymomonas mobilis, UniProt Q5NLA1, D294W/Y343W)",binding,,53000 nM
Nc1ncnc2c1ncn2[C@@H]1O[C@H](COP(=O)(O)O)[C@@H](O)[C@H]1O,"Adenylosuccinate lyase (ADSL, Homo sapiens, UniProt P30566)","binding, ITC",,54000 nM
CCC(=O)N1CCC(C(=O)N(C)CC(=O)N2CCN(c3nc(-c4cnc(N)nc4C(F)F)nc(N4CCOCC4)n3)CC2)CC1,PIK3C2B,"binding, competition with immobilised ligand",,365 nM
